High-throughput results (PubChem)
PABP1 MLLE inh – inhibitors of PABP1 MLLE–PAM2 peptide binding, primary screen, biochemical, fluorescence polarization, FITC-PAM2, GST-MLLE | Polyadenylate-binding protein 1 (Homo sapiens), P11940 | AID 588489, 2011 | inhibition, % at 20 µM | 0.36% of 360,000 active; in the data active means inhibition above about 35%, passing the limit was not always enough
IMP-1 inh – IMP-1 metallo-beta-lactamase inhibitors, primary screen, biochemical, epi-absorbance readout, Pseudomonas aeruginosa enzyme | metallo-beta-lactamase IMP-1 (Pseudomonas aeruginosa) | purified IMP-1, nitrocefin hydrolysis, epi-absorbance fluorescence | inhibition, % at 5.6 µM | 0.45% of 290,000 active;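 active means inhibition above the mean plus 3 SD of all compounds in the same screening run, cut at about 4.5% in these data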
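Material – recombinant IMP-1 enzyme, purified · Amount – IMP-1 0.2 nM before substrate addition · Medium – HEPES buffer pH 7.1 with ZnSO4 and Brij 35 · Timing – 25 °C, 15 min preincubation, 25 min reaction · Measured by – plate fluorescence quenching by hydrolysis product, ex 480/em 530 nm · Read-out – percent enzyme inhibition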
VIM-2 inhibitor – VIM-2 metallo-beta-lactamase inhibitors, primary screen, biochemical, epi-absorbance readout, Pseudomonas aeruginosa enzyme | purified VIM-2, nitrocefin hydrolysis, epi-absorbance fluorescence | inhibition, % at 5.6 µM | 0.89% of 290,000 active | AID 1527, 2009;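 active means inhibition above the mean of all tested compounds plus 3 SD, cutoff set per screening run, cut at about 7.5% in these data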;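 further: red hydrolysis product quenches plate fluorescence so inhibitors raise well fluorescence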
eIF4H FP inh – human eIF4H binding inhibitors, primary screen, translation initiation inhibitor project, biochemical, uHTS, fluorescence polarization; Eukaryotic translation initiation factor 4H (Homo sapiens), Q15056; inhibition, % at 35 µM; 0.94% of 290,000 active; eIF4H fluorescence polarization binding assay;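 further: calls also rest on retests at 20 µM and on dose response follow-up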
PABP polyA inh – PABP poly(A) RNA binding inhibitors, primary screen, biochemical, fluorescence polarization, uHTS; Polyadenylate-binding protein 1 (Homo sapiens), P11940; calls only at 35 µM; 1% of 290,000 active; AID 2014, 2009;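 further: calls also rest on retests at 20 µM and on dose response follow-up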
Of the large screens only hits and unclear results are named; the others gave an inactive call. This is a sample that favours compounds with a hit; in the whole collection about 2.2% have one here. Unless noted, how the calls were made is not given here.

Cc1cccn2c(=O)c(C(=O)NCCCN3CCCCC3C)c(O)nc12 (stereo not drawn)	VIM-2 inhibitor 9.5
CC1Cc2c([nH]c(=O)n(-c3ccccc3)c2=O)O1 (stereo not drawn)	none (no result: IMP-1 inh, VIM-2 inhibitor, eIF4H FP inh, PABP polyA inh)
Cc1ccc(CSc2ncnc3c2cnn3Cc2ccccc2)cc1	IMP-1 inh 6.7
OCCNCCNCc1ccc(-c2ccccc2)cc1	VIM-2 inhibitor 9.3 (no result: PABP1 MLLE inh)
COc1ccc(S(=O)(=O)Nc2cccnc2)c(C)c1C	IMP-1 inh 4.6
COc1cccc(NC(=O)CSc2nnc(-c3ccco3)c(-c3ccco3)n2)c1	eIF4H FP inh 83, PABP polyA inh active
CSc1ccc(C(c2c(C(=O)O)[nH]c3ccccc23)c2c(C(=O)O)[nH]c3ccccc23)cc1	eIF4H FP inh 53
Cc1cc(NC(=O)Nc2ccc(Cl)c(Cl)c2)n(-c2ccccc2)n1	none
Cc1cc(C=O)c(C)n1-c1ccc(NC2CCCC2)c([N+](=O)[O-])c1	none (no result: IMP-1 inh, VIM-2 inhibitor, eIF4H FP inh, PABP polyA inh)
C[C@H]1CN=C(Nc2ccccc2)N1CCC1CCCC1	none
CCC(=O)Nc1ccc(S(=O)(=O)NC[C@H]2O[C@@H](n3cc(C)c(=O)[nH]c3=O)C[C@@H]2O)cc1	none (no result: IMP-1 inh, VIM-2 inhibitor, eIF4H FP inh, PABP polyA inh)
C=CCOc1ccccc1CN(CCc1ccccc1)C(=O)c1cccc(S(C)(=O)=O)c1	none
Cc1ccc(N(CC(=O)NC(C)(C)C)C(=O)CS(=O)CC(=O)Nc2ccc3c(c2)OCO3)cc1 (stereo not drawn)	none
Cc1cc2c(c(=O)n1Cc1ccco1)C(c1cccnc1)C(C#N)=C(N)O2 (stereo not drawn)	eIF4H FP inh 124, PABP polyA inh active
CCOC(=O)c1c(C)[nH]c(C)c1S(=O)(=O)N(C)CC(=O)N(C)Cc1ccccc1	none
COc1ccc(NC(=O)CSc2nnc(-c3ccco3)c(-c3ccco3)n2)cc1OC	eIF4H FP inh 64
O=C1C(Cl)=C(N2CCCCCC2)C(=O)N1c1ccc(Cl)cc1	none
CCN1CCN(C(=O)c2cc3c(=O)oc4ccc(C)cc4c3s2)CC1	VIM-2 inhibitor 8.4
Cc1oc(-c2cccc(Cl)c2)nc1CS(=O)(=O)CC(=O)NC1CCCC1	none
COCOc1ccc(-c2oc3c(C/C=C(\C)CCC=C(C)C)ccc(O)c3c(=O)c2OCOC)c(OCOC)c1	none (no result: IMP-1 inh, VIM-2 inhibitor, eIF4H FP inh, PABP polyA inh)
N#Cc1c(NC(=O)c2ccco2)sc2c1CCC2	eIF4H FP inh 74, PABP polyA inh active
C/C(=N\Nc1ccc(C(=O)O)cc1)c1ccc(-n2ccnc2)cc1	none
COc1ccc2cc1Oc1ccc(cc1)CC1c3c(cc(OC)c4c3Oc3cc5c(cc3O4)CCNC5C2)CCN1C (stereo not drawn)	IMP-1 inh 4.6
Cc1ccc(C(=O)N2CCn3c(C)ccc3C2C)cc1 (stereo not drawn)	eIF4H FP inh 64, PABP polyA inh active
COCCNC(=S)N1CCC(NC(=O)Nc2ccc(C)cc2)CC1	none
CC(=O)c1c(C)[nH]c(C(=O)CSc2nc3ccccc3c(=O)n2CCCN2CCOCC2)c1C	none
CN(C)c1ccc(/C=N/Nc2ccc(-n3ccnc3)nn2)cc1	VIM-2 inhibitor 8.2
COc1cccc(Nc2cc(C)nc3nc(C)nn23)c1	VIM-2 inhibitor 11
CCOC(=O)c1c(NC(=S)Nc2cc([N+](=O)[O-])ccc2OC)sc2c1CCCCC2	none (no result: PABP1 MLLE inh)
CN(C)N1C(=O)/C(=C/c2ccco2)SC1=Nc1ccccc1	none (no result: IMP-1 inh, VIM-2 inhibitor, eIF4H FP inh, PABP polyA inh)
CCc1cc(=O)oc2cc(OCC(=O)NCCCn3ccnc3)ccc12	VIM-2 inhibitor 11
O=C(COC(=O)C12CC3CC(CC(Cl)(C3)C1)C2)Nc1ccc2[nH]c(=O)[nH]c2c1	none (no result: IMP-1 inh, VIM-2 inhibitor, eIF4H FP inh, PABP polyA inh)
CCC(=O)NC(=S)NNC(=O)c1ccccc1[N+](=O)[O-]	eIF4H FP inh inconclusive, PABP polyA inh active
CCOc1ccc(C2C(C#N)=C(N)N(c3sc4c(c3C#N)CCCC4)C3=C2C(=O)CCC3)cc1 (stereo not drawn)	eIF4H FP inh inconclusive, PABP polyA inh active
O=S(=O)(c1ccc(=S)[nH]c1)N1CCN(Cc2ccccc2)CC1	none (no result: IMP-1 inh, VIM-2 inhibitor, eIF4H FP inh, PABP polyA inh)
CC(C(=O)OCC(=O)c1ccc(Br)cc1)N1C(=O)C2C3C=CC(C3)C2C1=O (stereo not drawn)	none
COc1ccccc1NCCC(=O)OCC(=O)NCc1ccco1	eIF4H FP inh 96, PABP polyA inh active
CCOc1ccc(-c2nnc(SCC(=O)NC(C)(C)C)nc2-c2ccc(OCC)c(OC)c2)cc1OC	none
CCc1c(C)c2cc(Cl)c(O)c(CN(CC)CC)c2oc1=O	IMP-1 inh 8.8
COC(=O)C1=C(C)N(c2ccc(OC)cc2)C(C)=C(C(=O)OC)C1c1ccccc1	none
O=C(NCCCO)c1cc2c([nH]c3ccccc32)c(-c2ccccc2)n1	none
CC(=NNC(=O)c1cccc(S(=O)(=O)N2CCOCC2)c1)c1ccc(Cl)cc1	none (no result: IMP-1 inh, VIM-2 inhibitor, eIF4H FP inh, PABP polyA inh)
COc1ccc(Nc2cc(C)nc3nc(C)nn23)c(OC)c1	VIM-2 inhibitor 12
CN(C)c1ncc(C2=C(Cl)C(=O)C(N3CCCC3)=C(Cl)C2=O)s1	PABP1 MLLE inh 41, IMP-1 inh 5.2 (no result: eIF4H FP inh, PABP polyA inh)
CC1=CC(C)(C)N(C(=O)CNC2CCCCC2)c2cc(C)ccc21	none
N#CC1=C(N)NC(=S)C(C(N)=O)C1c1ccccc1F (stereo not drawn)	PABP1 MLLE inh 46.3
Cn1c(N)c(S(=O)(=O)N2CCN(Cc3ccccc3)CC2)c(=O)n(C)c1=O	none
CN1CCN(CCCNC(=O)c2ccc3c(Cl)c4c(nc3c2)CCCC4)CC1	VIM-2 inhibitor 9.4
CC(C(=O)NCc1ccccc1Cl)n1cc([N+](=O)[O-])cn1 (stereo not drawn)	none
O=C1C2C3C=CC(C2C(=O)N1c1nccs1)C1C(=O)N(c2nccs2)C(=O)C31 (stereo not drawn)	none
N#CC(=C=[N-])c1nc2ccccc2nc1-[n+]1cccc(NC(=O)c2ccccc2)c1	none
COc1cc(OC)c2c(C)cc(=O)oc2c1	IMP-1 inh 4.9
COC(=O)c1ccc(CSc2nc3ccc(Cl)cc3[nH]2)o1	none (no result: PABP1 MLLE inh)
CC1C(=O)N(Cc2cn(CCC3OCCCO3)nn2)CCS(=O)(=O)N1Cc1ccc(-c2ccc(Cl)cc2)cc1 (stereo not drawn)	none (no result: IMP-1 inh, VIM-2 inhibitor, eIF4H FP inh, PABP polyA inh)
C/C(=N\NC(=S)NCCc1ccccc1)c1cccc(Br)c1	PABP1 MLLE inh 39
CC(C)[C@H](NC(=O)Cc1ccccc1)C(=O)OCc1cc(=O)n2c(n1)sc1ccccc12	eIF4H FP inh 75, PABP polyA inh active
N/C(=N\OC(=O)CCCc1ccccc1)c1ccccc1Cl	none
CCc1noc(C)c1C(=O)N(CC)CC(=O)Nc1cc(Cl)ccc1C	none (no result: IMP-1 inh, VIM-2 inhibitor, eIF4H FP inh, PABP polyA inh)
Cc1ccc2cc(C3CC(c4ccco4)=NN3C(=O)CCC(=O)O)c(Cl)nc2c1 (stereo not drawn)	eIF4H FP inh inconclusive, PABP polyA inh active
N=c1c(S(=O)(=O)c2ccc(Cl)cc2)cc2c(=O)n3ccccc3nc2n1CCN1CCOCC1	none
COC(=O)c1ccc2c(c1)NC(=O)c1ccccc1S2	none
O=C(Cc1ccc(Cl)cc1Cl)OCC(=O)N1CCCCC1	none
COc1cccc(-c2nc(C(=O)NCCCN3CCOCC3)cc3c2[nH]c2ccccc23)c1	VIM-2 inhibitor 8.2
